Data: ChEMBL document CHEMBL1151891, “Synthesis and anticancer activities of novel 3,5-disubstituted-1,2,4-oxadiazoles” (Bioorg Med Chem Lett, 2009)

Experiments:
Format in all cases: functional, cell-based
HCT-116 = assay: Anticancer activity against human HCT116 cells after 24 hrs by MTT assay; conditions: HCT-116, 24 h
Procedure, shortened: (§1)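 Cells maintained in RPMI-1640 with 10% heat-inactivated FBS and 1% penicillin/streptomycin. Seeded at 4.0 × 10³ cells/well for 12 h, then exposed to compounds over a 10 nM–1 mM range for 24 h. MTT added to 0.5 mg/ml final for 30 min. Cells washed twice in PBS and lysed in DMSO. Absorbance read at 570 nm; IC50 reported.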

PC-3 = assay: Anticancer activity against human PC3 cells after 24 hrs by MTT assay; conditions: PC-3, 24 h; procedure, shortened: as §1
[1] = Anticancer activity against human MDA231 cells after 24 hrs by MTT assay; conditions: MDA-MB-231, 24 h; procedure, shortened: as §1
MCF7 = assay: Anticancer activity against human MCF7 cells after 24 hrs by MTT assay; conditions: MCF7, 24 h; procedure, shortened: as §1
DU-145 = assay: Anticancer activity against human DU145 cells after 24 hrs by MTT assay; conditions: DU-145, 24 h; procedure, shortened: as §1
LNCaP = assay: Anticancer activity against human LNCAP cells after 24 hrs by MTT assay; procedure, shortened: as §1
MIA PaCa-2 = assay: Anticancer activity against human MIAPaCa2 cells after 24 hrs by MTT assay; conditions: MIA PaCa-2, 24 h; procedure, shortened: as §1

IC50 (HCT-116) [µM] | IC50 (PC-3) [µM] | IC50 (MCF7) [µM] | IC50 (DU-145) [µM] | IC50 (LNCaP) [µM] | IC50 (MIA PaCa-2) [µM] | Compound | IC50 [1] [µM]
> 1000 | > 1000 | > 1000 | > 1000 | > 1000 | 9.33 | COc1ccc(-c2noc(-c3ccncc3)n2)cc1OC1CCCC1 | 240
185 | > 1000 | > 1000 | 242 | 0.043 | 19.5 | COc1ccc(-c2noc(C3CCCN3)n2)cc1OC1CCCC1 (stereo not drawn) | 212
> 1000 | > 1000 | > 1000 | > 1000 | > 1000 | > 1000 | COc1ccc(-c2noc(-c3ccccc3)n2)cc1OC1CCCC1 | > 1000
0.27 | 162 | 0.39 | 0.78 | 0.86 | 0.48 | COc1ccc(-c2noc(-c3ccc(O)cc3)n2)cc1OC1CCCC1 | 0.31
> 1000 | > 1000 | > 1000 | > 1000 | > 1000 | > 1000 | COc1cc(-c2noc(-c3ccncc3)n2)ccc1OCc1ccccc1 | > 1000
> 1000 | > 1000 | > 1000 | > 1000 | > 1000 | > 1000 | COc1ccc(-c2noc(-c3cccnc3)n2)cc1OC1CCCC1 | > 1000
> 1000 | > 1000 | 174 | 122 | 20.8 | 0.74 | COc1ccc(-c2noc(-c3ccc(Cl)cc3)n2)cc1OC1CCCC1 | 396
1.54 | > 1000 | 3.88 | 0.057 | 0.01 | 0.54 | COc1ccc(-c2noc(C3CCNCC3)n2)cc1OC1CCCC1 | 0.37
> 1000 | > 1000 | > 1000 | > 1000 | > 1000 | 351 | COc1ccc(-c2noc(-c3ccc(F)cc3)n2)cc1O | > 1000
185 | > 1000 | 174 | 302 | 28.3 | 3.01 | COc1ccc(-c2noc(CC(C)=O)n2)cc1OC1CCCC1 | 53.3
210 | > 1000 | 3.88 | 20.7 | 87.9 | 6.09 | COc1ccc(-c2noc(-c3ccc(F)cc3)n2)cc1OC1CCCC1 | 55.5
> 1000 | > 1000 | > 1000 | 657 | 710 | 497 | c1ccc(-c2noc(-c3ccncc3)n2)cc1 | > 1000
> 1000 | > 1000 | > 1000 | > 1000 | > 1000 | 9.56 | COc1ccc(-c2noc(Cc3c[nH]c4ccccc34)n2)cc1OC1CCCC1 | > 1000
> 1000 | > 1000 | > 1000 | > 1000 | 23.7 | > 1000 | Fc1ccc(-c2nc(-c3ccccc3)no2)cc1 | > 1000
